# Measured values from ChEMBL document CHEMBL4325860, “Synthesis of novel 2-(1-adamantanylcarboxamido)thiophene derivatives. Selective cannabinoid type 2 (CB2) receptor agonists as potential agents for the treatment of skin inflammatory disease” (Eur J Med Chem, 2019).
# The source made the active and inactive calls. No cut-off for these calls is given here.
# What was measured:
# Homo sapiens = organism: Homo sapiens; assay: Selectivity index, ratio of Ki for displacement of [3H]CP55940 from recombinant human CB1R expressed in HEK293 cell membranes to Ki for displacement of [3H]CP55940 from recombinant human CB2R expressed in HEK293 cell membranes
# Method in brief: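 Competition binding on membranes of HEK cells transfected with human CB1R or CB2R, radioligand [³H]CP-55,940. Ki from at least three separate experiments run in duplicate, reported as mean. Selectivity index = Ki(CB1R)/Ki(CB2R).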
# Cannabinoid receptor 2 [1] = target: T1, Cannabinoid receptor 2 (Homo sapiens, UniProt P34972); assay: Displacement of [3H]CP55940 from recombinant human CB2R expressed in HEK293 cell membranes at 10 uM measured after 90 mins relative to control
# T1 sequence (P34972 whole entry): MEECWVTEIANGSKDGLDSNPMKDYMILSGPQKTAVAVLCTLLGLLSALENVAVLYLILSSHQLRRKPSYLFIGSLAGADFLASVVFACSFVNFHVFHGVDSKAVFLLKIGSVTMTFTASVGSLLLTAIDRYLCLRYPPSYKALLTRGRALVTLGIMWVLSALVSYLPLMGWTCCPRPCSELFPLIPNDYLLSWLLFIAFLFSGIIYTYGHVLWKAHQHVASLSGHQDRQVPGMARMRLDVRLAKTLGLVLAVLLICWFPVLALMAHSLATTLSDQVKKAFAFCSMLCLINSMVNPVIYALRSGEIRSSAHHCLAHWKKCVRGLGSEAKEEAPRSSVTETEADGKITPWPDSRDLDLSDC
# [2] = target: Cannabinoid receptor 1 (CB1R) (Homo sapiens, UniProt P21554); assay: Displacement of [3H]CP55940 from recombinant human CB1R expressed in HEK293 cell membranes at 10 uM measured after 90 mins relative to control; details: membranes of HEK293 cells expressing recombinant human CB1R, probe [3H]CP55940
# Chain of Cannabinoid receptor 1 (CB1R) (P21554 whole entry): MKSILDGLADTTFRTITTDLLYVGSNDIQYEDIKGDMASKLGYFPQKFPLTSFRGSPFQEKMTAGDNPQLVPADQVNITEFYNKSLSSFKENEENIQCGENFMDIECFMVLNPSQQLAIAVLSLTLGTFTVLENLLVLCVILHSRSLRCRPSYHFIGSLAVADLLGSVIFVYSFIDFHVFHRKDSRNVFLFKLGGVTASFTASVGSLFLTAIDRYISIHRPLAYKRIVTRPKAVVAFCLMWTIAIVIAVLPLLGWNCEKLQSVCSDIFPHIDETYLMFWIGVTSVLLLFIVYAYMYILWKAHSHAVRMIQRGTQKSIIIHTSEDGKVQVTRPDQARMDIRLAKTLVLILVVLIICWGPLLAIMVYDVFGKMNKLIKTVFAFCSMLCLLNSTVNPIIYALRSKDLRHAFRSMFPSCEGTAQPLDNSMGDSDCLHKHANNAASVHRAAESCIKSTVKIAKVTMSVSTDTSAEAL
# Cannabinoid receptor 1 = Cannabinoid receptor 1 (Homo sapiens, UniProt P21554); assay: Displacement of [3H]CP55940 from recombinant human CB1R expressed in HEK293 cell membranes measured after 90 mins
# Chain of Cannabinoid receptor 1 (P21554 whole entry): as above
# Cannabinoid receptor 2 [3] = target: T1, Cannabinoid receptor 2; assay: Displacement of [3H]CP55940 from recombinant human CB2R expressed in HEK293 cell membranes measured after 90 mins
# Cannabinoid receptor 2 [4] = target: T1, Cannabinoid receptor 2; assay: Agonist activity at recombinant human CB2R expressed in CHOK1 cells assessed as inhibition of NKH477-stimulated intracellular cAMP levels preincubated for 15 mins followed by CB2R agonist JWH133 addition and measured after 30 mins by chemiluminescent assay; format: functional, cell-based
# Cannabinoid receptor 2 [5] = target: T1, Cannabinoid receptor 2; assay: Agonist activity at recombinant human CB2R expressed in CHOK1 cells assessed as inhibition of NKH477-stimulated intracellular cAMP levels after 30 mins by chemiluminescent assay; format: functional, cell-based
# Method in brief: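 cAMP Hunter enzyme fragment complementation assay with chemiluminescent detection, in stable CHO cells expressing human CB2R, stimulated with NKH-477. Concentration-response curves. Response normalized with NKH-477 alone as 100%. Mean ± SEM of three independent experiments run in triplicate.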
# HaCaT [6] = assay: Antiinflammatory activity in human HaCaT cells assessed as inhibition of polyinosinic polycytidylic acid-stimulated MCP2 release at 10 uM measured after 6 hrs in presence of CB2R antagonist AM630 by ELISA; format: functional, cell-based
# Method in brief: (§1)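 HaCaT keratinocytes stimulated with poly-(I:C) at 100 µg/mL. MCP-2 release measured with test agent at 10 µM, alone or co-incubated with the CB2R antagonist AM630 at 0.1 µM.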
# HaCaT [7] = assay: Antiinflammatory activity in human HaCaT cells assessed as inhibition of polyinosinic polycytidylic acid-stimulated MCP2 release at 10 uM measured after 6 hrs by ELISA; format: functional, cell-based; method in brief: as §1
# Cannabinoid receptor 2 [8] = target: T1, Cannabinoid receptor 2; assay: Activity at recombinant human CB2R expressed in CHOK1 cells assessed as effect on basal intracellular cAMP levels at higher concentration measured after 30 mins by chemiluminescent assay; format: functional, cell-based
smiles,measurement,setting,value
COC(=O)c1[nH]ccc1NC(=O)C12CC3CC(CC(C3)C1)C2,Ratio Ki,Homo sapiens,> 4
same,inhibition,Cannabinoid receptor 2 [1],> 50%
same,"inhibition at 1.5 h, 10 µM",[2],< 50%
same,Ki,Cannabinoid receptor 1,> 10 µM
same,Ki,Cannabinoid receptor 2 [3],2140 nM
COC(=O)c1c(C)noc1NC(=O)C12CC3CC(CC(C3)C1)C2,Ratio Ki,Homo sapiens,> 154
same,inhibition,Cannabinoid receptor 2 [1],> 50%
same,"inhibition at 1.5 h, 10 µM",[2],< 50%
same,Ki,Cannabinoid receptor 1,> 10 µM
same,Ki,Cannabinoid receptor 2 [3],64.7 nM
CCc1c(C)sc(NC(=O)C23CC4CC(CC(C4)C2)C3)c1C(=O)OC,Ratio Ki,Homo sapiens,75
same,inhibition,Cannabinoid receptor 2 [4],inactive
same,inhibition,Cannabinoid receptor 2 [1],> 50%
same,"inhibition at 1.5 h, 10 µM",[2],< 50%
same,EC50,Cannabinoid receptor 2 [5],197 nM
same,inhibition,HaCaT [6],inactive
same,Ki,Cannabinoid receptor 1,0.185 µM
same,inhibition,HaCaT [7],Active
same,Ki,Cannabinoid receptor 2 [3],2.46 nM
COC(=O)c1c(NC(=O)C23CC4CC(CC(C4)C2)C3)cnn1C,Ratio Ki,Homo sapiens,> 9
same,inhibition,Cannabinoid receptor 2 [1],> 50%
same,"inhibition at 1.5 h, 10 µM",[2],< 50%
same,Ki,Cannabinoid receptor 1,> 10 µM
same,Ki,Cannabinoid receptor 2 [3],1080 nM
COC(=O)c1c(NC(=O)C23CC4CC(CC(C4)C2)C3)sc2c1CCSC2,Ratio Ki,Homo sapiens,> 197
same,inhibition,Cannabinoid receptor 2 [1],> 50%
same,"inhibition at 1.5 h, 10 µM",[2],< 50%
same,Ki,Cannabinoid receptor 1,> 10 µM
same,Ki,Cannabinoid receptor 2 [3],50.7 nM
COC(=O)c1c(NC(=O)C23CC4CC(CC(C4)C2)C3)sc(C)c1C,Ratio Ki,Homo sapiens,> 1080
same,inhibition,Cannabinoid receptor 2 [4],inactive
same,inhibition,Cannabinoid receptor 2 [1],> 50%
same,"inhibition at 1.5 h, 10 µM",[2],< 50%
same,EC50,Cannabinoid receptor 2 [5],318 nM
same,Ki,Cannabinoid receptor 1,> 10 µM
same,Ki,Cannabinoid receptor 2 [3],9.24 nM
COC(=O)c1c(-c2ccccc2)csc1NC(=O)C12CC3CC(CC(C3)C1)C2,Ratio Ki,Homo sapiens,> 285
same,inhibition,Cannabinoid receptor 2 [1],> 50%
same,"inhibition at 1.5 h, 10 µM",[2],< 50%
same,Ki,Cannabinoid receptor 1,> 10 µM
same,Ki,Cannabinoid receptor 2 [3],35 nM
COC(=O)c1c(NC(=O)NC23CC4CC(CC(C4)C2)C3)sc2c1CCCC2,Ratio Ki,Homo sapiens,> 477
same,inhibition,Cannabinoid receptor 2 [1],> 50%
same,"inhibition at 1.5 h, 10 µM",[2],< 50%
same,Ki,Cannabinoid receptor 1,> 10 µM
same,Ki,Cannabinoid receptor 2 [3],21 nM
COC(=O)c1cccnc1NC(=O)C12CC3CC(CC(C3)C1)C2,Ratio Ki,Homo sapiens,> 8
same,inhibition,Cannabinoid receptor 2 [1],> 50%
same,"inhibition at 1.5 h, 10 µM",[2],< 50%
same,Ki,Cannabinoid receptor 1,> 10 µM
same,Ki,Cannabinoid receptor 2 [3],1220 nM
COC(=O)c1ccsc1NC(=O)C12CC3CC(CC(C3)C1)C2,Ratio Ki,Homo sapiens,> 68
same,inhibition,Cannabinoid receptor 2 [1],> 50%
same,"inhibition at 1.5 h, 10 µM",[2],< 50%
same,Ki,Cannabinoid receptor 1,> 10 µM
same,Ki,Cannabinoid receptor 2 [3],1320 nM
COC(=O)c1cc(-c2ccccc2)sc1NC(=O)C12CC3CC(CC(C3)C1)C2,Ratio Ki,Homo sapiens,> 1540
same,inhibition,Cannabinoid receptor 2 [1],> 50%
same,"inhibition at 1.5 h, 10 µM",[2],< 50%
same,Ki,Cannabinoid receptor 1,> 10 µM
same,Ki,Cannabinoid receptor 2 [3],6.48 nM
COC(=O)c1c(NC(=O)N2CCOCC2)sc2c1CCCC2,Ratio Ki,Homo sapiens,> 4
same,inhibition,Cannabinoid receptor 2 [1],> 50%
same,"inhibition at 1.5 h, 10 µM",[2],< 50%
same,Ki,Cannabinoid receptor 1,> 10 µM
same,Ki,Cannabinoid receptor 2 [3],2490 nM
CCCc1c(C)sc(NC(=O)C23CC4CC(CC(C4)C2)C3)c1C(=O)OC,Ratio Ki,Homo sapiens,257
same,inhibition,Cannabinoid receptor 2 [1],> 50%
same,"inhibition at 1.5 h, 10 µM",[2],< 50%
CCc1c(C)sc(NC(=O)c2ccc(Cl)cc2)c1C(=O)OC,Ratio Ki,Homo sapiens,> 16
same,inhibition,Cannabinoid receptor 2 [1],> 50%
same,"inhibition at 1.5 h, 10 µM",[2],< 50%
same,Ki,Cannabinoid receptor 1,> 10 µM
same,Ki,Cannabinoid receptor 2 [3],621 nM
CCc1sc(NC(=O)C23CC4CC(CC(C4)C2)C3)c(C(=O)OC)c1C,Ratio Ki,Homo sapiens,358
same,inhibition,Cannabinoid receptor 2 [4],inactive
same,inhibition,Cannabinoid receptor 2 [1],> 50%
same,"inhibition at 1.5 h, 10 µM",[2],< 50%
same,EC50,Cannabinoid receptor 2 [5],371 nM
same,Ki,Cannabinoid receptor 1,2.12 µM
same,Ki,Cannabinoid receptor 2 [3],5.92 nM
COC(=O)c1c(NC(=O)C23CC4CC(CC(C4)C2)C3)sc2c1CCCC2,Ratio Ki,Homo sapiens,> 1970
same,inhibition,Cannabinoid receptor 2 [4],inactive
same,inhibition,Cannabinoid receptor 2 [1],> 50%
same,"inhibition at 1.5 h, 10 µM",[2],< 50%
same,EC50,Cannabinoid receptor 2 [5],1530 nM
same,Ki,Cannabinoid receptor 1,> 10 µM
same,Activity,Cannabinoid receptor 2 [8],inactive
same,Ki,Cannabinoid receptor 2 [3],5.08 nM
COC(=O)c1nn(C)cc1NC(=O)C12CC3CC(CC(C3)C1)C2,Ratio Ki,Homo sapiens,> 11
same,inhibition,Cannabinoid receptor 2 [1],> 50%
same,"inhibition at 1.5 h, 10 µM",[2],< 50%
same,Ki,Cannabinoid receptor 1,> 10 µM
same,Ki,Cannabinoid receptor 2 [3],845 nM
CCc1c(C)sc(NC(=O)c2ccc(F)cc2)c1C(=O)OC,Ratio Ki,Homo sapiens,> 20
same,inhibition,Cannabinoid receptor 2 [1],> 50%
same,"inhibition at 1.5 h, 10 µM",[2],< 50%
same,Ki,Cannabinoid receptor 1,> 10 µM
same,Ki,Cannabinoid receptor 2 [3],496 nM
CCCc1cc(C(=O)OC)c(NC(=O)C23CC4CC(CC(C4)C2)C3)s1,Ratio Ki,Homo sapiens,186
same,inhibition,Cannabinoid receptor 2 [1],> 50%
same,"inhibition at 1.5 h, 10 µM",[2],< 50%
same,Ki,Cannabinoid receptor 1,1.34 µM
same,Ki,Cannabinoid receptor 2 [3],7.21 nM
COC(=O)c1c(NC(=O)Oc2ccccc2)sc2c1CCCC2,Ratio Ki,Homo sapiens,> 41
same,inhibition,Cannabinoid receptor 2 [1],> 50%
same,"inhibition at 1.5 h, 10 µM",[2],< 50%
same,Ki,Cannabinoid receptor 1,> 10 µM
same,Ki,Cannabinoid receptor 2 [3],244 nM
COC(=O)c1cc(C)sc1NC(=O)C12CC3CC(CC(C3)C1)C2,Ratio Ki,Homo sapiens,> 433
same,inhibition,Cannabinoid receptor 2 [1],> 50%
same,"inhibition at 1.5 h, 10 µM",[2],< 50%
same,Ki,Cannabinoid receptor 1,> 10 µM
same,Ki,Cannabinoid receptor 2 [3],23.1 nM
COC(=O)c1c(NC(=O)C23CC4CC(CC(C4)C2)C3)sc2c1CCS(=O)(=O)C2,Ratio Ki,Homo sapiens,> 6
same,inhibition,Cannabinoid receptor 2 [1],> 50%
same,"inhibition at 1.5 h, 10 µM",[2],< 50%
same,Ki,Cannabinoid receptor 1,> 10 µM
same,Ki,Cannabinoid receptor 2 [3],1670 nM
COC(=O)c1c(NC(=O)N2CCCCC2)sc2c1CCCC2,Ratio Ki,Homo sapiens,> 51
same,inhibition,Cannabinoid receptor 2 [1],> 50%
same,"inhibition at 1.5 h, 10 µM",[2],< 50%
same,Ki,Cannabinoid receptor 1,> 10 µM
same,Ki,Cannabinoid receptor 2 [3],196 nM
CCCCCc1sc(NC(=O)C23CC4CC(CC(C4)C2)C3)c(C(=O)OC)c1-c1ccccc1,Ratio Ki,Homo sapiens,65
same,inhibition,Cannabinoid receptor 2 [1],> 50%
same,"inhibition at 1.5 h, 10 µM",[2],< 50%
same,Ki,Cannabinoid receptor 1,0.519 µM
same,Ki,Cannabinoid receptor 2 [3],8.03 nM
COc1ccc(C(=O)c2c(C)n(CCN3CCOCC3)c3cc(I)ccc23)cc1,inhibition,Cannabinoid receptor 2 [1],> 50%
same,"inhibition at 1.5 h, 10 µM",[2],< 50%
Cc1ccc(Cn2nc(C(=O)N[C@@H]3C(C)(C)[C@@H]4CC[C@@]3(C)C4)cc2-c2ccc(Cl)c(C)c2)cc1,"inhibition at 1.5 h, 10 µM",[2],< 50%
CCCCc1sc(NC(=O)C23CC4CC(CC(C4)C2)C3)c(C(=O)OC)c1C,Ratio Ki,Homo sapiens,34
same,inhibition,Cannabinoid receptor 2 [4],inactive
same,inhibition,Cannabinoid receptor 2 [1],> 50%
same,"inhibition at 1.5 h, 10 µM",[2],< 50%
same,EC50,Cannabinoid receptor 2 [5],1140 nM
same,Ki,Cannabinoid receptor 1,0.0589 µM
same,Activity,Cannabinoid receptor 2 [8],inactive
same,Ki,Cannabinoid receptor 2 [3],1.72 nM
